Laboratory results from the EternaBench riboswitch data.

Test system: MS2 coat protein
Assay: apparent Kd, MS2 coat protein; higher = weaker binding; RNA-MaP array; FMN 200 µM where present
In short: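 Binding was read on Illumina sequencing-chip clusters where stalled E. coli RNA polymerase had transcribed each design. A titration of SNAP-549-labelled MS2 coat protein began at 0.7 or 1.5 nM and doubled to 3 µM, once without ligand and once with constant ligand, in 100 mM Tris-HCl pH 7.5, 80 mM KCl, 4 mM MgCl2, BSA, DTT, yeast tRNA and Tween-20. The apparent Kd is the median of filtered per-cluster binding-curve fits, based on green signal normalised to red-channel RNA signal and control-cluster median Fmax.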

[1] = designed as: OFF switch for flavin mononucleotide, no ligand
[2] = ligand present: flavin mononucleotide, designed as: OFF switch for flavin mononucleotide
[3] = designed as: ON switch for flavin mononucleotide, no ligand
[4] = ligand present: flavin mononucleotide, designed as: ON switch for flavin mononucleotide

Sequence	apparent Kd [1]	apparent Kd [2]	apparent Kd [3]	apparent Kd [4]
AAUGAUUCAGGAUAUACAUGAGGAUCACCCAUGUUGGUGUCCCUCCCAAAGUUGCAGUGUAGAAGGGAGUCCCG	131 nM	137 nM	–	–
ACCAUUUACUAAUUGUCUAUACAUGAGGAUCACCCAUGUUAUGAGGAUAUCGUCGUGAAACACGACGAGAAGGCAUAGCAUUCG	67.2 nM	229 nM	–	–
CCGAGUGGCGUACAGGAUAUGUUGCAUGGAACAUGAGGAUCACCCAUGUAUUUGCUCCCGCAUACGCAGAAGGGUGCGUCCUGGG	–	–	142 nM	25.4 nM
GGGCCCGGAGGAUAUACAUGAGGAUCACCCAUGUACCCGGGUUUUAUUGGGCCCGGGUGUAGAAGGCCGGGCCC	13.1 nM	14.8 nM	–	–
AGACGGAGCUGAGGAUAUAACAUGAGGAUCACCCAUGUAAGUCUCCAGGAAACUGGAGACAAAUGUUAGAAGGCAGCUCCGUCA	39.8 nM	51.2 nM	–	–
GUCCUCAUGACAUGAGGAUCACCCAUGUAUUAUUUGUUAACUGAGGAUAUACUCUUAAUUUUUAUGUAGAAGGCAGAUUCGGUC	35.6 nM	39.9 nM	–	–
UGCAUGCUAGGAUAUACGGGACAUUAGGGUUUGUCGUGUGGACAUGAGGAUCACCCAUGUAGAAGGAGCGUGCU	49.5 nM	207 nM	–	–
UCAACCAGCGCCGGUUGAACAUGAGGAUCACCCAUGUACUCCAGAAGGCCGCCCAAGAACGGAGUGGAGGAUAUGGAAGUUCUC	–	–	75.7 nM	39.9 nM
UAAUUGUGAGGAUAUUCGAAUAACACGGAGACGUGUUGUUCGGAGAAGGCACAUGAGGAUCACCCAUGUUCCUU	17.5 nM	102 nM	–	–
AAGUAGAUCCGAGGAUAUACAAGGCGGAAAUGCUACAUGAGGAUCACCCAUGUAGAAGGCGGAUCUACAGGUACUAAAGUACCA	6.71 nM	19.3 nM	–	–
GGGCCCGGAGGAUAUACAAUUGUGUGUGGAAACGCGCGCGUACAUGAGGAUCACCCAUGUAGAAGGCCGGGCCC	15.9 nM	54.6 nM	–	–
AGAAACUACGAGAAGGACAUGUGAACCUUCAACUACAUGAGGAUCACCCAUGUAGGAUAUCGUAGUUUCAGGAUCGUGAGAUCA	5.93 nM	6.44 nM	–	–
CCGGAAAUACAGGAUAUCGUAUCGGAUACGAUACGAGAAGGGUAUACAUGAGGAUCACCCAUGUGUCCUACCGG	25.1 nM	32 nM	–	–
GUCAGCACGUGAGGAUAUACAACACUGCUUCGGCAGUGUAUUAAGAUCACAUGAGGAUCACCCAUGUAGAAGGCACGAGCUGAU	13.6 nM	268 nM	–	–
AGUUUUGUACAUGAGGAUCACCCAUGUUAAUAUGUGGUAGUCAGAAGGCAUUGUUAGAGUUUUAAUGAGGAUAUGAAUAUUCUG	–	–	38.3 nM	25 nM
AAAAUGUCAGGAUAUGCGAAGGCGUCUGACAGACGAGGAUUGCAGAAGGGACAUGAGGAUCACCCAUGUAAAAA	50.6 nM	126 nM	–	–
GGAUGACAAAGUCAUCCUAUUCGAACAUGAGGAUCACCCAUGUAGGAUAUGCUUCUCAAAGAGAAGCAGAAGGACAUGUGCCUU	32 nM	182 nM	–	–
GAAAAGGUAGGAUAUACGAAAACAAAGGGUAGAAACAAAACACAUGAGGAUCACCCAUGUAGAAGGACCAAAAG	36.4 nM	233 nM	–	–
GACAUGAGGAUCACCCAUGUCCAUGCAAAAGUAGUUGAGACCAGAAGGACCGUGCGGAGUGCAGGGUAGGAUAUGGAGCCCUCA	–	–	28.2 nM	7.34 nM
AUCCUACAUGAGGAUCACCCAUGUGACGCCUCGAUAGGAUAUGCGUGUGCCUUGGCGCAUGCAGAAGGAUUGUAGC	–	–	43.6 nM	237 nM
GGCAGAUUCCACAUGAGGAUCACCCAUGUGCUCUUCCGGGCACAGGAUAUCCGCAGUGGUUUCUUGGAGAAGGGUGCUGAUUAA	–	–	26.8 nM	42.4 nM
UACUUGUUAGGAUAUCUUACAUUUGCAUUAUAGCAACUAUUGGAGAAGGGACAUGAGGAUCACCCAUGUUUGGU	39.9 nM	48.2 nM	–	–
GGUUGUCAUAGUCAUCCUUUCCGUACAUGAGGAUCACCCAUGUAGGAUAUGCUACUCACAGAGUAGCAGAAGGGCGUGUGUCUU	19 nM	19.6 nM	–	–
ACUUAUGAAGGAUAUACUGGCGACAUGCGCUCAACACGCGCACAUGAGGAUCACCCAUGUAGAAGGUCAAACAU	27.5 nM	45.5 nM	–	–
GCUGGACAAGGAUAUGCAUUCGUGCUUCGGCACGUAAGGUCACAUGAGGAUCACCCAUGUAGAAGGUGUCCAGC	18.6 nM	34 nM	–	–
UGAUGUAAAGAGAAGGGCUACUGGUUGAAACCUGCGGCCUCUGGAACAUGAGGAUCACCCAUGUAGCAGGAUAUCUUUGCGUCA	169 nM	31.4 nM	–	–
GUAGCUAUCGGAGGAUAUUCAUACCGGAAAAGGACAUGAGGAUCACCCAUGUGGUGAAAGCCUUGGGAGAAGGCCGAUAGCUAC	–	–	484 nM	191 nM
CUUCUCGUUGUGAGGAUAUCGUUUUCGUCUCGGAUCGAGAAGGCACAUGAGGAUCACCCAUGUUUGUUGUGGUU	115 nM	103 nM	–	–

Sequence	apparent Kd [1]	apparent Kd [2]	apparent Kd [3]	apparent Kd [4]
GGGUACAUGGGAGGAUAUCCUCAAGAGACAUGAGGAUCACCCAUGUAUUAUAUGCCUCAUGGCAUGGAGAAGGCCCAUGUACCG	–	–	188 nM	160 nM
AUAUAUAUACAGAAGGUGCCAGCGAGAGCUGCACAUGAGGAUCACCCAUGUUGUCGGUGACGACGCAAGGAUAUGUAUAUAUAU	–	–	27 nM	7.62 nM
AGUGUGUGGCAGGAUAUUCUGAUCGUGAGUCGGGAAGAAGGGUCUACAUGAGGAUCACCCAUGUGAGCGGUUGA	248 nM	432 nM	–	–
CAGCGAUAGCUGAAUGGUACAUCCGAGGAUAUUCAUAAACAACAUGAGGAUCACCCAUGUAAUUGGGAGAAGGCGGAUGUACCU	–	–	23.1 nM	5.97 nM
GGCUACGUUUCGUAGCAGUGUCAUCGAGAAGGCCCUGACAUGAGGAUCACCCAUGUUGUUACAUGGGAGGAUAUCGAUGAUACA	–	–	12.5 nM	4.96 nM
GUUUUUUUUAGUUCAUACUAUAAGAUAGAAGGUGAAAUAUUGACAUGAGGAUCACCCAUGUAAUUCAAGGAUAUGUAGUUACUC	–	–	34.3 nM	22.7 nM
UUGGUACAAGGAUAUACAUGAGGAUCACCCAUGUUUGGCAUCGCGCGUAUCUCUUCAGGUAGAAGGUGUGUUGA	22.3 nM	26.5 nM	–	–
CGCACUGAUAGAGGAUAUGUUUAACAUGAGGAUCACCCAUGUGUACAAGUAUCAAUAUUUAUCAAACAGAAGGCUAUUAGUGCG	4.84 nM	3.88 nM	–	–
GUCGGAAACGACAAAAGUACCCGAGCAGAAGGCAUGUCAUAAGACAUGAGGAUCACCCAUGUGCAUGAGGAUAUGCUCGGGUAC	–	–	5.83 nM	5.28 nM
GUCUGGCUAGGAUAUACAGAAUCCACGAGUCGGUUGCCCUGACAUGAGGAUCACCCAUGUAGAAGGAGCGAGAA	17.9 nM	24.3 nM	–	–
GUCGUUGUCUGGUCGAGGAUAGGGCAGGAUAUACAUGAGGAUCACCCAUGUGAAGCGCGAAGGAGGUAGAAGGGCCCACGUCAU	14.7 nM	14.8 nM	–	–
GUGCGUGGCUAGGAUAUUGUGGAGUUUAGUCAGCGAGAAGGAGCCACAUGAGGAUCACCCAUGUGGUGAAGCUC	19.9 nM	75 nM	–	–
AGCUGUGGCCGAGGAUAUGCUACUUCAAUAACCGAAAUAUAAUCGGACAUGAGGAUCACCCAUGUAGAGAAGGCGGUCUCAGCA	14 nM	11 nM	–	–
AGCGGCGCAGACCACCGCAAAACCAGAAGGACAUGAGGAUCACCCAUGUAACAAAACAGGGCGGUGUAGGAUAUGGCAGACCCA	8.87 nM	7.71 nM	–	–
ACAAGAUCAGGAUAUACAUGAGGAUCACCCAUGUAUAUCAAAAAGGGACUUUCUUAAUGUAGAAGGGAUCAUGU	14 nM	12.7 nM	–	–
AAUCGGGAGCAGAAGGCAUGUAAUAAAACAUGAGGAUCACCCAUGUAGUUAAGGCGAAAGCCGCAUGAGGAUAUGCUCCCGUAA	–	–	5.39 nM	4.99 nM
CGAAGGGAGUCAGGAUAUGUUCCUUUCAUACGGACAGAAGGGACUCCUUACAUGAGGAUCACCCAUGUAAGGGUAGUCUUCAGG	60.7 nM	90.6 nM	–	–
CCUAAACAUGAGGAUCACCCAUGUCAGGAUAUGGACCGUCUGGUGAAAUUCAGCUGGACCAGAAGGGACGUGGA	32.2 nM	45.5 nM	–	–
ACCAAUCACAUAGGAUAUAGAAUAUUAAAUUUUUACAUGAGGAUCACCCAUGUUUUAUUGGGAUACUAGAAGGAUGAGUAAUAA	–	–	113 nM	108 nM
GUAGCUACUAUUAUACAUGAGGAUCACCCAUGUUACAUGGGUAAGGAUAUUGAAGUUAUGAUUAUCAAGAAGGUACUAUGCUAC	–	–	511 nM	118 nM
UUGUUGUAUGUAGGAUAUGCGUAUUAUUAUUAUGCAGAAGGACAUGAGGAUCACCCAUGUAUAUUAUUAUUAUAUAUUAUAUAU	26.9 nM	56.1 nM	–	–
UUUGGGUGAGGAUAUCAGUCUGGAUCAGACUAGAUCCUGACUGAGAAGGCACAUGAGGAUCACCCAUGUGAGUU	294 nM	320 nM	–	–
AGUACUACAGGAUAUACAUGAGUGAUACUCAUAUACCUACUACAUGAGGAUCACCCAUGUAGAAGGGUAGUACA	14.9 nM	11.7 nM	–	–
UUAGGAGUUGUAGGAUAUCGGAUAGAAUGUAAACGAGAAGGACAUGAGGAUCACCCAUGUAUUGAAGAGAAGAGAGAGAGAGAG	24.5 nM	21.1 nM	–	–
GGAUAGGCCAGAGGAUAUACGUGCUAGAGAUACUAGCAAAAUUUCCUCACAUGAGGAUCACCCAUGUAGAAGGCUGUCCUAUCG	7.31 nM	49.9 nM	–	–
GUCAGCUCGUGAGGAUAUACAACACUGCUUCGGCAGUGUAUUAAGAUCACAUGAGGAUCACCCAUGUAGAAGGCAGGAGCUGAU	15.7 nM	250 nM	–	–
AAGAAACAUGAGGAUCACCCAUGUCAGGAUAUGCAAAACUGACGAAAGUCAGAAGAAAGCAGAAGGGACUAGAA	59.8 nM	79.7 nM	–	–
